Laboratory results published in ChEMBL document CHEMBL3120102, “Structure-based design, synthesis and biological evaluation of novel anthra[1,2-d]imidazole-6,11-dione homologues as potential antitumor agents” (2013).

Tests used:
Type in all cases: functional
MDA-MB-231 = test: Cytotoxicity against human MDA-MB-231 cells assessed as cell growth at 10 uM after 48 hrs by SRB assay; details: MDA-MB-231, 48 h, read-out: Activity
Outline: (§1)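 First stage of the NCI 60 human tumour cell line screen: a single dose is tested against every line. Cell growth is read as cellular protein by sulforhodamine B colorimetry after 48 h of drug exposure, with reference to a time-zero control and to untreated plates.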

PC-3 = test: Cytotoxicity against human PC3 cells assessed as cell growth at 10 uM after 48 hrs by SRB assay; details: PC-3, 48 h, read-out: Activity; outline: as §1
[1] = Cytotoxicity against human UO31 cells assessed as cell growth at 10 uM after 48 hrs by SRB assay; details: UO-31, 48 h, read-out: Activity
Outline: (§2)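 First stage of the NCI 60 human tumour cell line screen, with each compound tested at a single dose of 10. Cellular protein measured by sulforhodamine B colorimetry after 48 h drug exposure. Growth is calculated against a time-zero cell control and against plates not exposed to drug.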

SN12C = test: Cytotoxicity against human SN12C cells assessed as cell growth at 10 uM after 48 hrs by SRB assay; details: read-out: Activity; outline: as §1
RXF 393 = test: Cytotoxicity against human RXF393 cells assessed as cell growth at 10 uM after 48 hrs by SRB assay; details: RXF 393, 48 h, read-out: Activity; outline: as §1
ACHN = test: Cytotoxicity against human ACHN cells assessed as cell growth at 10 uM after 48 hrs by SRB assay; details: read-out: Activity
A498 = test: Cytotoxicity against human A498 cells assessed as cell growth at 10 uM after 48 hrs by SRB assay; details: A498, 48 h, read-out: Activity
SK-OV-3 = test: Cytotoxicity against human SKOV3 cells assessed as cell growth at 10 uM after 48 hrs by SRB assay; details: SK-OV-3, 48 h, read-out: Activity; outline: as §1
[2] = Cytotoxicity against human NCI-ADR-RES cells assessed as cell growth at 10 uM after 48 hrs by SRB assay; details: read-out: Activity; outline: as §1
[3] = Cytotoxicity against human OVCAR4 cells assessed as cell growth at 10 uM after 48 hrs by SRB assay; details: OVCAR-4, 48 h, read-out: Activity; outline: as §1
[4] = Cytotoxicity against human OVCAR5 cells assessed as cell growth at 10 uM after 48 hrs by SRB assay; details: OVCAR-5, 48 h, read-out: Activity; outline: as §1
[5] = Cytotoxicity against human UACC257 cells assessed as cell growth at 10 uM after 48 hrs by SRB assay; details: UACC-257, 48 h, read-out: Activity; outline: as §2
SK-MEL-28 = test: Cytotoxicity against human SK-MEL-28 cells assessed as cell growth at 10 uM after 48 hrs by SRB assay; details: SK-MEL-28, 48 h, read-out: Activity; outline: as §1
SK-MEL-2 = test: Cytotoxicity against human SK-MEL-2 cells assessed as cell growth at 10 uM after 48 hrs by SRB assay; details: SK-MEL-2, 48 h, read-out: Activity; outline: as §1
LOX IMVI = test: Cytotoxicity against human LOXIMVI cells assessed as cell growth at 10 uM after 48 hrs by SRB assay; details: read-out: Activity
Outline: (§3)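 NCI 60-cell-line screen, first stage: compound at a single dose of […] (unit as printed) for 48 h. Cellular protein was measured by sulforhodamine B colorimetry. Growth was determined using a time-zero cell control and plates not exposed to drug.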

SNB-75 = test: Cytotoxicity against human SNB75 cells assessed as cell growth at 10 uM after 48 hrs by SRB assay; details: SNB-75, 48 h, read-out: Activity; outline: as §2
U-251 = test: Cytotoxicity against human U251 cells assessed as cell growth at 10 uM after 48 hrs by SRB assay; details: U-251, 48 h, read-out: Activity; outline: as §2
SNB-19 = test: Cytotoxicity against human SNB19 cells assessed as cell growth at 10 uM after 48 hrs by SRB assay; details: SNB-19, 48 h, read-out: Activity; outline: as §2
SF-539 = test: Cytotoxicity against human SF539 cells assessed as cell growth at 10 uM after 48 hrs by SRB assay; details: SF-539, 48 h, read-out: Activity; outline: as §1
SF-295 = test: Cytotoxicity against human SF295 cells assessed as cell growth at 10 uM after 48 hrs by SRB assay; details: SF-295, 48 h, read-out: Activity; outline: as §1
SF-268 = test: Cytotoxicity against human SF268 cells assessed as cell growth at 10 uM after 48 hrs by SRB assay; details: SF-268, 48 h, read-out: Activity; outline: as §1
SW-620 = test: Cytotoxicity against human SW620 cells assessed as cell growth at 10 uM after 48 hrs by SRB assay; details: SW-620, 48 h, read-out: Activity; outline: as §2
KM12 = test: Cytotoxicity against human KM12 cells assessed as cell growth at 10 uM after 48 hrs by SRB assay; details: KM12, 48 h, read-out: Activity
HCT-15 = test: Cytotoxicity against human HCT15 cells assessed as cell growth at 10 uM after 48 hrs by SRB assay; details: HCT-15, 48 h, read-out: Activity
HCT-116 = test: Cytotoxicity against human HCT116 cells assessed as cell growth at 10 uM after 48 hrs by SRB assay; details: HCT-116, 48 h, read-out: Activity
NCI-H460 = test: Cytotoxicity against human NCI-H460 cells assessed as cell growth at 10 uM after 48 hrs by SRB assay; details: NCI-H460, 48 h, read-out: Activity; outline: as §1
NCI-H322M = test: Cytotoxicity against human NCI-H322M cells assessed as cell growth at 10 uM after 48 hrs by SRB assay; details: read-out: Activity; outline: as §1
NCI-H226 = test: Cytotoxicity against human NCI-H226 cells assessed as cell growth at 10 uM after 48 hrs by SRB assay; details: NCI-H226, 48 h, read-out: Activity; outline: as §1
HOP-92 = test: Cytotoxicity against human HOP92 cells assessed as cell growth at 10 uM after 48 hrs by SRB assay; details: HOP-92, 48 h, read-out: Activity; outline: as §3
HOP-62 = test: Cytotoxicity against human HOP62 cells assessed as cell growth at 10 uM after 48 hrs by SRB assay; details: HOP-62, 48 h, read-out: Activity; outline: as §3
RPMI-8226 = test: Cytotoxicity against human RPMI8226 cells assessed as cell growth at 10 uM after 48 hrs by SRB assay; details: RPMI-8226, 48 h, read-out: Activity; outline: as §1
MOLT-4 = test: Cytotoxicity against human MOLT4 cells assessed as cell growth at 10 uM after 48 hrs by SRB assay; details: MOLT-4, 48 h, read-out: Activity; outline: as §1
[6] = Cytotoxicity against human H1299 cells assessed as cell viability at 10 uM after 48 hrs by MTT assay; details: NCI-H1299, 48 h, read-out: Activity
Outline: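 About 2×10³ H1299 cells per well were grown for 24 h at 37 °C in 5% CO2. Compound was dissolved in DMSO immediately before use, diluted in complete medium and left on cells for 48 h. MTT was then added for 4 h at 37 °C, followed by SDS/DMF lysis buffer for 16 h at 37 °C. Absorbance was read at 550 nm.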

SMILES | growth at 10 µM (MDA-MB-231) [%] | growth at 10 µM (PC-3) [%] | growth at 10 µM [1] [%] | growth at 10 µM (SN12C) [%] | growth at 10 µM (RXF 393) [%] | growth at 10 µM (ACHN) [%] | growth at 10 µM (A498) [%] | growth at 10 µM (SK-OV-3) [%] | growth at 10 µM [2] [%] | growth at 10 µM [3] [%] | growth at 10 µM [4] [%] | growth at 10 µM [5] [%] | growth at 10 µM (SK-MEL-28) [%] | growth at 10 µM (SK-MEL-2) [%] | growth at 10 µM (LOX IMVI) [%] | growth at 10 µM (SNB-75) [%] | growth at 10 µM (U-251) [%] | growth at 10 µM (SNB-19) [%] | growth at 10 µM (SF-539) [%] | growth at 10 µM (SF-295) [%] | also measured
CCSc1nc2ccc3c(c2[nH]1)C(=O)c1ccccc1C3=O | 84.8 | 53.8 | 49.2 | 67.9 | 99.9 | 37.6 | 75.5 | 24.7 | 85.7 | 55 | 85.4 | 112 | 97.7 | 81.7 | 36.7 | 73.3 | 65 | 87.9 | 58.6 | 101 | growth at 10 µM (SF-268): 75.7%; growth at 10 µM (SW-620): 84.5%; growth at 10 µM (KM12): 68.3%; growth at 10 µM (HCT-15): 32.3%; growth at 10 µM (HCT-116): 68.8%; growth at 10 µM (NCI-H460): 38.8%; growth at 10 µM (NCI-H322M): 33.4%; growth at 10 µM (NCI-H226): 62.1%; growth at 10 µM (HOP-92): 75.3%; growth at 10 µM (HOP-62): 95.6%; growth at 10 µM (RPMI-8226): 28.5%; growth at 10 µM (MOLT-4): 101%; viability at 10 µM [6]: 127%
O=C1c2ccccc2C(=O)c2c1ccc1[nH]c(=S)[nH]c21 | 108 | 78.8 | 97.8 | 88 | 142 | 96.2 | 94.3 | 103 | 110 | 91.6 | 129 | 105 | 118 | 134 | 84 | 101 | 88.8 | 91.3 | 91.3 | 118 | growth at 10 µM (SF-268): 90.3%; growth at 10 µM (SW-620): 97.6%; growth at 10 µM (KM12): 102%; growth at 10 µM (HCT-15): 83.8%; growth at 10 µM (HCT-116): 96.3%; growth at 10 µM (NCI-H460): 98.6%; growth at 10 µM (NCI-H322M): 96.3%; growth at 10 µM (NCI-H226): 83.7%; growth at 10 µM (HOP-92): 65.5%; growth at 10 µM (HOP-62): 96.7%; growth at 10 µM (RPMI-8226): 101%; growth at 10 µM (MOLT-4): 109%; viability at 10 µM [6]: 99%
O=C1c2ccccc2C(=O)c2c1ccc1nc(SCCN3CCCC3)[nH]c21 | 63.5 | 6.9 | 21.2 | 52.9 | 22.3 | 34.6 | 71.4 | 55.6 | 53.7 | 57.2 | 87.5 | 92.8 | 100 | 107 | 11.9 | 81.8 | 69.1 | 60.5 | 62.2 | 76.9 | growth at 10 µM (SF-268): 42%; growth at 10 µM (SW-620): 22.8%; growth at 10 µM (KM12): 19.6%; growth at 10 µM (HCT-15): 40.4%; growth at 10 µM (HCT-116): 38.8%; growth at 10 µM (NCI-H460): 34.1%; growth at 10 µM (NCI-H322M): 73.2%; growth at 10 µM (NCI-H226): 88.1%; growth at 10 µM (HOP-92): 35.2%; growth at 10 µM (HOP-62): 73.7%; growth at 10 µM (RPMI-8226): -60.2%; growth at 10 µM (MOLT-4): 30.9%; viability at 10 µM [6]: 89%
